The source of these data is ChEMBL document CHEMBL1152242, “Aldehydic components of cinnamon bark extract suppresses RANKL-induced osteoclastogenesis through NFATc1 downregulation” (Bioorg Med Chem, 2008).

The source made the active and inactive calls. The calls are words filed in the database; no cut-off is given here.

The test system of assay [1] is RAW264.7. Nature of the assay: Inhibition of NF-kappaB activation transfected in RANKL-stimulated mouse RAW264.7 cells at 1 to 2 uM. It counts as cell-based.
The nature of assay [2]: Inhibition of NF-kappaB transfected in LPS-stimulated mouse RAW264.7 cells. It is filed as cell-based.
In assay [3] the target is T1, Nuclear factor of activated T-cells, cytoplasmic 1 (Mus musculus) (UniProt O88942).
T1 sequence (whole entry): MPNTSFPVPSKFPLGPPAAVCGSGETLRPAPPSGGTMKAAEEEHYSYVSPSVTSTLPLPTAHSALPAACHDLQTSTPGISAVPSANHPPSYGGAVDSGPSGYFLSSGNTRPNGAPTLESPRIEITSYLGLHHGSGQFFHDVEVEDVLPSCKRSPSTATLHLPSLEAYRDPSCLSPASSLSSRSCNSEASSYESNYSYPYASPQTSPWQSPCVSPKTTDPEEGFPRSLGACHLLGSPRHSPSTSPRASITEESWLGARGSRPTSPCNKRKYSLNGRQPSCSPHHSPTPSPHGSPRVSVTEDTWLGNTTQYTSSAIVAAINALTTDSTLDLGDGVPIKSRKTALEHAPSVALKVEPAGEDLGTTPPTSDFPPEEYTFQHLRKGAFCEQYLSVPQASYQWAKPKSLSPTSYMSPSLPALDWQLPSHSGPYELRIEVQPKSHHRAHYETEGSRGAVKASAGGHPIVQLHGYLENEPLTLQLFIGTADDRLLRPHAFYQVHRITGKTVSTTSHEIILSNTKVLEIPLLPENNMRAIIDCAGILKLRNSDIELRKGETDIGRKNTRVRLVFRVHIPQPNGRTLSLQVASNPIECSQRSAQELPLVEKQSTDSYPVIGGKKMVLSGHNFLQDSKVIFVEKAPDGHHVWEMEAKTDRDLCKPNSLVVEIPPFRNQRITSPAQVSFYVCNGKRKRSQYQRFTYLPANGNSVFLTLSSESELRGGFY
The experiment in a line: Inhibition of NFATc1 pathway in RANKL-stimulated mouse RAW264.7 cells at 1 to 2 uM. It counts as cell-based.

Assay [4] deals with RAW264.7. The experiment in a line: Inhibition of bone resorption by mature osteoclast in RANKL-stimulated mouse RAW264.7 cells pretreated for 1 hr measured after 8 days. It is filed as functional, cell-based. The gist of the method:
(§1)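 RAW264.7 cells pretreated with compound for 1 h, then RANKL (50 ng/ml) added on calcium phosphate apatite-coated plates. Incubated 8 days, then 5% sodium hypochlorite for 5 min, washed, dried and photographed. Total resorbed pit area (mm²) given as mean ± SD of triplicates.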

Assay [5] deals with RAW264.7. Nature of the assay: Inhibition of bone resorption by mature osteoclast in RANKL-stimulated mouse RAW264.7 cells at 2 uM pretreated for 1 hr measured after 8 days. It is filed as functional. The gist of the method:
as §1

In assay [6] the test system is RAW264.7. The experiment in a line: Inhibition of osteoclastogenesis in RANKL-stimulated mouse RAW264.7 cells at 1 to 2 uM. It is filed as functional, cell-based.
Assay [7] has as its system RAW264.7. The experiment in a line: Inhibition of NFATc1 expression in RANKL-stimulated mouse RAW264.7 cells after 48 hrs by immunoblotting. It is filed as functional, cell-based. The gist of the method:
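RAW264.7 cells in α-MEM cultured with RANKL plus test compound for 48 h. Lysates in HEPES pH 7.8/NaCl/EDTA/MgCl2/DTT buffer with protease inhibitors, run on 8% SDS-PAGE and transferred to nitrocellulose. Blocked in 5% milk/PBS-Tween, then anti-NFATc1 primary overnight at 4 °C with GAPDH as loading control. Detected with HRP secondary and ECL.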

Assay [8] has as its system RAW264.7. The experiment in a line: Inhibition of multinucleated cell formation in RANKL-stimulated mouse RAW264.7 cells at 0.5 to 2 uM after 3 days by TRAP staining. It is filed as functional, cell-based. The gist of the method:
(§2)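 RAW264.7 cells in α-MEM with RANKL, with or without compound, cultured 3 days at 37 °C, 5% CO2. Fixed in acetone/citrate for 30 s, then TRAP-stained with a kit. TRAP+ cells with ≥4 nuclei scored as MNCs by light microscopy, counting four fields, repeated four times. Relative MNC number reported as mean ± SD of triplicates; ANOVA with Dunnett's test.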

The subject of assay [9] is RAW264.7. The experiment in a line: Inhibition of multinucleated cell formation in RANKL-stimulated mouse RAW264.7 cells after 3 days by TRAP staining. It counts as functional, cell-based. In outline:
as §2

A word on the IC50: it is the point on the concentration scale where inhibition reaches its midpoint. As a reminder, the inhibition is the drop in the measured response relative to a control, in per cent. Take `COc1ccccc1/C=C/C=O`: the outcome in the assay on RAW264.7 [1] was inactive. Also, the IC50 in [2] was 31 µM. Besides, the result (in assay [3]; with RAW264.7 [4]; in the assay on RAW264.7 [6]; with RAW264.7 [7]; with RAW264.7 [8]) was Active. For the same molecule, the inhibition at 2 µM in the assay on RAW264.7 [5] was 95%.
Regarding `O=C(O)/C=C/c1ccccc1`, the outcome in the assay on RAW264.7 [9] was inactive.
On the same count and under the same terms, then `OC/C=C/c1ccccc1`, with “inactive”.
`O=C/C=C/c1ccccc1` [CINNAMALDEHYDE]: in assay [2], inhibition was half-maximal at 43 µM (IC50). Further, the outcome in the assay with RAW264.7 [4], in the assay on RAW264.7 [7] and with RAW264.7 [8] was Active.
